Compound activity (PubChem)
STAT3 inh: inhibitors of IL-6 induced STAT3 signaling. inhibition, % at 5.5 µM. 190,000 compounds, 0.89% hits. U3A cells, IL-6 STAT3-luciferase reporter, luminescence; host cell line lacks STAT1;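 active = inhibition above the mean inhibition across all screened compounds plus 3 SD, cut at about 44% in these data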
HSV replic up: increases HSV replication in cells; HSV replication augmentation in cells, fold increase; maximum fold increase; 220,000 compounds, 0.005% hits; in the data active = maximum fold increase above about 1.5; inconclusive = no clear call, values can overlap the other calls; tested in PC3 cells
KCC2 mod: modulates chloride dependent transport by human KCC2; Q9H2X9; KCC2 cells, thallium flux FluoZin-2 fluorescence; B-score of Tl+ flux slope (higher = more flux/activation; lower = inhibition) at 10 µM; 190,000 compounds, 2.2% hits;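 active = thallium flux slope and its plate-corrected score both differing from the plate sample mean at a set confidence after two filtering rounds, in either direction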;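 also: slope of fluorescence scaled to starting intensity during 10 to 20 s after thallium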
Target sequence (Q9H2X9 whole entry, looked up): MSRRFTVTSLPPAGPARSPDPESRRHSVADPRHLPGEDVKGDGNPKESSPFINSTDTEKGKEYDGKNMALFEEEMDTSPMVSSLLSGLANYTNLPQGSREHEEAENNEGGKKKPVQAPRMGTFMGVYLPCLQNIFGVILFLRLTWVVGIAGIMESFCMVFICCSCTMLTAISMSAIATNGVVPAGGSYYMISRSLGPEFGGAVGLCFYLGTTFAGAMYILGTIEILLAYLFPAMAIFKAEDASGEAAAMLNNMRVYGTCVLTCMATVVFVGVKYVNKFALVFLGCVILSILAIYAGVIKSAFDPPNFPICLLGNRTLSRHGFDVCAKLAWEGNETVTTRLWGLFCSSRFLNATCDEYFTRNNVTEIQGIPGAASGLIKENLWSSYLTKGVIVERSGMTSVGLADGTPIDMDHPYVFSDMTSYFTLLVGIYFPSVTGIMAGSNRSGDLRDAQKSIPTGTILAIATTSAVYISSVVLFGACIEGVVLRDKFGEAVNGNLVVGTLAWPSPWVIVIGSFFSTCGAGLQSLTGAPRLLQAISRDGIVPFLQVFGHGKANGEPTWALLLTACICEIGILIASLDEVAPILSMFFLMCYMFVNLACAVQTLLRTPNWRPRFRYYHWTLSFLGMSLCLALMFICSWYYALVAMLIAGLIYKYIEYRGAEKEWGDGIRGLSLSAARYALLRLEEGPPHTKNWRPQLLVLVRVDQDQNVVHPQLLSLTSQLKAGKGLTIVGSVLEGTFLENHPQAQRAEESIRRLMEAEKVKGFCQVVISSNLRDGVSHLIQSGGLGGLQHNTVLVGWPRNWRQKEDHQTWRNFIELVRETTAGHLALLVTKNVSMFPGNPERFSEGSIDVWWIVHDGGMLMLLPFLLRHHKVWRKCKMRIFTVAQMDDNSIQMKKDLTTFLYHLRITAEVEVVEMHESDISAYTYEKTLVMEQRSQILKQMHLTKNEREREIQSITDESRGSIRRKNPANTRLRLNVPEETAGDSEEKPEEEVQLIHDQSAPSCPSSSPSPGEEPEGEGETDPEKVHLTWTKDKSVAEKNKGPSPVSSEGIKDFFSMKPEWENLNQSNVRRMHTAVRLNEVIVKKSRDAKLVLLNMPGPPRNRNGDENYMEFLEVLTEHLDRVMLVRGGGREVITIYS
STAT1 act: increases IFN-gamma driven STAT1 reporter signal; NIH 3T3 STAT1-luciferase reporter, luminescence; 100% = IFN-gamma alone, no compound; activation (% of control), % at 5.5 µM; 200,000 compounds, 2.6% hits; AID 932;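 active = activation above the screen-wide mean activation plus 3 SD, cut at about 130% in these data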
STAT1 inh: reduces IFN-gamma driven STAT1 reporter signal; NIH 3T3 STAT1-luciferase reporter, luminescence; inhibition, % at 5.5 µM; 200,000 compounds, 0.35% hits; AID 920;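 active = inhibition above a set limit, the mean inhibition across all tested compounds plus 3 SD, cut at about 34% in these data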
STAT3 act: activators of IL-6 induced STAT3 signaling | U3A cells, IL-6 STAT3-luciferase reporter, luminescence; 100% = signal with IL-6 EC80 alone | activation (% of control), % at 5.6 µM | 190,000 compounds, 0.91% hits;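 active = activation above the screen-wide mean of compound activation plus 3 SD, cut at about 130% in these data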
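Material: STAT1-lacking human U3A cells, STAT3 luciferase reporter | Benchmarks: IL-6-only wells as 100% reference | Probe or stimulus: IL-6 (33 ng/mL) | Timing: Compound 1 h, then IL-6 6 h at 37 °C | Detection: Luminescence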
KCC2 secondary: KCC2 (human) modulation, secondary assay | shares compounds with KCC2 mod | normalised thallium flux (F/F0 slope) at 10 µM | HEK293-KCC2, thallium flux, FluoZin2 fluorescence; stronger effect = higher value | 3,700 compounds, 15% hits;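 active = thallium flux slope above the same plate's solvent-only control mean plus 3 SD; inconclusive = the two replicate wells disagree; inactive = no significant difference from solvent-only control wells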
KCC2 bumet counter: bumetanide-insensitive thallium flux in KCC2 cells with ouabain, counter-screen; shares compounds with KCC2 mod; HEK293-KCC2 + bumetanide/ouabain, thallium flux FluoZin2; stronger effect = higher value; normalized thallium flux at 10 µM; 3,700 compounds, 49% hits; AID 1714;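 active = thallium entry rate above the same plate's blocked-transporter control wells by more than 3 SD; inconclusive = the two repeat wells disagree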;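 also: raw slope of fluorescence over initial fluorescence between 10 and 20 s after thallium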
KCC2 secondary2: KCC2 (human) modulation, second secondary assay | shares compounds with KCC2 mod | HEK293-KCC2, thallium flux FluoZin2 fluorescence; actives lie on both sides; F/F0 rise rate, 10–20 s post-thallium | normalized thallium flux at 10 µM | 3,700 compounds, 23% hits;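 active = thallium flux slope more than 3 SD above or below the plate's solvent-only control mean, mostly below; inconclusive = the two repeat wells disagreed; inactive = no significant shift from solvent-only controls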
HEK293 Tl flux: parental HEK flux effect, counter-screen; shares compounds with KCC2 mod; HEK293 parental cells, thallium flux FluoZin2, ouabain; baseline-ratio fluorescence slope, 10–20 s after thallium; thallium flux rate (normalised fluorescence) at 10 µM; 3,700 compounds, 46% hits;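 active = thallium flux rate significantly above the same plate's solvent-only control wells, beyond their mean plus 3 SD; inconclusive = the two replicate wells gave conflicting results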
KCC2 ouabain: KCC2 (human) modulation, ouabain retest; 3,700 compounds, 48% hits; raw Tl+ flux slope (below DMSO = inhibition, above = activation) at 10 µM; HEK293-KCC2, thallium flux FluoZin2 fluorescence; bidirectional: low = inhibitor, high = activator; AID 1717; shares compounds with KCC2 mod;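 active = thallium flux slope beyond 3 SD from same-plate DMSO control mean in most replicates, usually higher, sometimes lower; inconclusive = repeat tests gave conflicting results; inactive = no significant difference from controls in most replicates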;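 also: slope of initial-normalized fluorescence between seconds 10 and 20 after thallium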
HEK counter2: acts in parental HEK cells, second KCC2 counter-screen; HEK293 parental, thallium flux FluoZin-2 fluorescence slope; thallium flux slope at 10 µM; 3,700 compounds, 33% hits; shares compounds with KCC2 mod;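 active = thallium flux slope above the same plate's solvent-control mean plus 3 SD in both duplicate wells; inconclusive = duplicate wells that disagreed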;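 also: run without ouabain in cells lacking the KCC2 cotransporter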
Each line names hits and unclear results; the compound was inactive in the other large screens (follow-up assays come after a bar, where shown). The list is not random: actives were taken first. Their share in the collection is about 5.5%.

CN1CCc2c1nc1ccccc1c2N=C1CCCN1Cc1ccccc1	none (no result: HSV replic up)
COc1ccc(CCNc2oc(COc3ccccc3F)nc2C#N)cc1OC	KCC2 mod -4.04 | KCC2 secondary inactive | KCC2 bumet counter inconclusive | KCC2 secondary2 0.0265 | HEK293 Tl flux 0.00624 | KCC2 ouabain 0.015 | HEK counter2 inconclusive
Cc1cc(O)cc(O)c1C=NCc1ccco1	HSV replic up inconclusive
O=C(c1ccccc1SCc1ccccc1)N1CCOCC1	none
CS(=O)(=O)N(CC(=O)N1CCN(c2ccccc2)CC1)c1cccc(Br)c1	none (no result: KCC2 mod) | KCC2 secondary inactive | KCC2 bumet counter inactive | KCC2 secondary2 0.023 | HEK293 Tl flux inactive | KCC2 ouabain 0.015 | HEK counter2 inactive
Cc1ccc2nc(N/C(=N/S(=O)(=O)c3cccs3)c3ccccc3Cl)sc2c1	KCC2 mod 6.4 | KCC2 secondary inactive | KCC2 bumet counter 0.0229 | KCC2 secondary2 inactive | HEK293 Tl flux 0.0216 | KCC2 ouabain inconclusive | HEK counter2 0.0168
CCCOc1ccc(N2C(=O)C3ON(c4ccccc4)C(c4ccc(O)c(OC)c4)C3C2=O)cc1 (centres undefined)	none (no result: HSV replic up) | KCC2 secondary inactive | KCC2 bumet counter inactive | KCC2 secondary2 inconclusive | HEK293 Tl flux inactive | KCC2 ouabain inactive | HEK counter2 inactive
CC(=O)NC(C)C(=O)OCC(=O)c1ccc(-c2ccccc2)cc1 (centres undefined)	KCC2 mod -4.1 | KCC2 secondary inactive | KCC2 bumet counter inactive | KCC2 secondary2 inconclusive | HEK293 Tl flux inactive | KCC2 ouabain inactive | HEK counter2 inactive
Cc1nn(-c2ccccc2)c(Cl)c1/C=C1\SC(=S)NC1=O	KCC2 mod 35 | KCC2 secondary 0.037 | KCC2 bumet counter 0.16 | KCC2 secondary2 inactive | HEK293 Tl flux 0.063 | KCC2 ouabain 0.067 | HEK counter2 0.027
COc1ccc(CCCC(=O)Nc2ccccc2F)cc1	none
CC12CC3(C)CC(C)(C1)CC(C(=O)NC(=S)N1CCCC1)(C2)C3	KCC2 mod 7.9 | KCC2 secondary inactive | KCC2 bumet counter 0.0095 | KCC2 secondary2 inactive | HEK293 Tl flux 0.01 | KCC2 ouabain inconclusive | HEK counter2 inconclusive
Nc1nc(SCC(=O)Nc2ccc(Cl)cc2)[nH]c(=O)c1-c1ccccc1	none
COc1ccc(N/N=C(\C#N)C(=N)N2CCCCC2)cc1	none (no result: STAT3 inh, STAT1 act, STAT1 inh, STAT3 act)
Cc1cccc(NC(=S)N=Nc2c(O)n(CN3CCOCC3)c3ccccc23)c1C	KCC2 mod 5.32 | KCC2 secondary 0.0235 | KCC2 bumet counter 0.0212 | KCC2 secondary2 inactive | HEK293 Tl flux 0.012 | KCC2 ouabain 0.0264 | HEK counter2 0.0123
O=c1cc(CSc2nnnn2-c2ccccc2)nc2sccn12	none
CC1=NN(C(N)=S)C(=O)C1N=Nc1cccc2ccccc12 (centres undefined)	KCC2 mod 5.42 | KCC2 secondary inactive | KCC2 bumet counter 0.0464 | KCC2 secondary2 inactive | HEK293 Tl flux 0.0114 | KCC2 ouabain inconclusive | HEK counter2 inconclusive
N=C1C(=O)OCC1c1ccccc1NC(=O)c1ccccc1 (centres undefined)	none
S=c1[nH]nc(-c2ccc(Br)cc2)n1Cc1ccccc1	KCC2 mod 24 | KCC2 secondary inactive | KCC2 bumet counter 0.027 | KCC2 secondary2 inactive | HEK293 Tl flux 0.026 | KCC2 ouabain 0.029 | HEK counter2 inconclusive
CC(C)Cn1c(N)c(C(=O)CSc2ncnc3sc4c(c23)CCCC4)c(=O)n(C)c1=O	KCC2 mod 7.9 | KCC2 secondary inactive | KCC2 bumet counter 0.014 | KCC2 secondary2 inactive | HEK293 Tl flux 0.014 | KCC2 ouabain 0.021 | HEK counter2 0.014
CNc1oc(-c2cccs2)nc1C#N	none (no result: HSV replic up)
N#Cc1c(/N=C/c2cc3ccccc3s2)sc2c1CCC2	none
COC(=O)C1CCN(C(=O)COC(=O)CCc2nc3ccccc3c(=O)[nH]2)CC1	KCC2 mod 4.59 (no result: HSV replic up) | KCC2 secondary inactive | KCC2 bumet counter inactive | KCC2 secondary2 inactive | HEK293 Tl flux inactive | KCC2 ouabain inactive | HEK counter2 inconclusive
S=c1[nH]c(-c2ccccc2)cn1/N=C/c1ccc(Br)cc1	KCC2 mod 54.5 | KCC2 secondary 0.0112 | KCC2 bumet counter 0.0396 | KCC2 secondary2 inactive | HEK293 Tl flux 0.0165 | KCC2 ouabain 0.0481 | HEK counter2 0.0111
COc1ccc(CCC(=O)Nc2cccc(S(=O)(=O)N(C)C)c2)cc1OC	none
O=C(CSc1nnc(-c2ccco2)n1Cc1ccccc1)c1ccccc1	KCC2 mod -8.24 | KCC2 secondary inactive | KCC2 bumet counter inactive | KCC2 secondary2 inconclusive | HEK293 Tl flux inconclusive | KCC2 ouabain 0.0154 | HEK counter2 inactive
CC(=O)c1c(N2CCOCC2)nc2ccc(Cl)cc2c1-c1ccccc1	none (no result: STAT3 inh, STAT1 act, STAT1 inh, STAT3 act)
COc1ccc2nc(NC(=O)CNS(=O)(=O)c3cccs3)sc2c1	none (no result: KCC2 mod) | KCC2 secondary inactive | KCC2 bumet counter inactive | KCC2 secondary2 inactive | HEK293 Tl flux inactive | KCC2 ouabain inconclusive | HEK counter2 inconclusive
Cc1nc(C(=O)NNC(=O)c2ccc(Cl)cc2)c(C(F)(F)F)o1	KCC2 mod 17 (no result: STAT3 inh, STAT1 act, STAT1 inh, STAT3 act) | KCC2 secondary inactive | KCC2 bumet counter 0.03 | KCC2 secondary2 0.039 | HEK293 Tl flux 0.024 | KCC2 ouabain 0.035 | HEK counter2 0.02
N#Cc1c2n(c3c(=S)nc[nH]c13)CCCCC2	KCC2 mod 5.22 | KCC2 secondary inactive | KCC2 bumet counter 0.0135 | KCC2 secondary2 inactive | HEK293 Tl flux 0.0135 | KCC2 ouabain inconclusive | HEK counter2 0.0143
S=c1[nH]c(-c2ccccc2)cn1/N=C/c1cccs1	KCC2 mod 17.6 (no result: STAT3 inh, STAT1 act, STAT1 inh, STAT3 act) | KCC2 secondary 0.0227 | KCC2 bumet counter 0.0365 | KCC2 secondary2 inactive | HEK293 Tl flux 0.0164 | KCC2 ouabain 0.0288 | HEK counter2 0.0161
S=c1[nH]nc(-c2ccc3ccccc3n2)n1Cc1ccccc1	KCC2 mod 9.2 | KCC2 secondary 0.015 | KCC2 bumet counter 0.027 | KCC2 secondary2 inactive | HEK293 Tl flux 0.029 | KCC2 ouabain 0.031 | HEK counter2 0.016
O=C(/C=C/c1ccco1)Nc1scc(-c2ccccc2)c1C(=O)O	none (no result: STAT3 inh, KCC2 mod, STAT1 act, STAT1 inh, STAT3 act)
CC(=O)c1c(C(C)=O)c(C)n(NC(=O)c2ccncc2)c1C	none
COc1cc(/C=N/NC(=O)CCC(=O)NC2CCCCC2)ccc1C	none
Cc1ccnc(N2CCC(C(=O)NNC(=O)COc3cccc4ccccc34)CC2)n1	none (no result: HSV replic up)
CCCC1=C([O-])C2N=CC=CC2=[N+](c2ccccn2)C1=O (centres undefined)	none
